Experimental data taken from ChEMBL document CHEMBL4433206, “Novel Lysine-Based Thioureas as Mechanism-Based Inhibitors of Sirtuin 2 (SIRT2) with Anticancer Activity in a Colorectal Cancer Murine Model” (J Med Chem, 2019).
Activity calls are given as the source filed them. The rule behind the calls is not given here.

What was measured:
SW948 = experiment: Growth inhibition of human SW948 cells after 72 hrs by CellTiter-Blue assay; format: functional; conditions: SW948, 72 h
HCT-116 [1] = experiment: Growth inhibition of human HCT116 cells after 72 hrs by CellTiter-Blue assay; format: functional; conditions: HCT-116, 72 h
[2] = target: T1, NAD-dependent protein deacetylase sirtuin-2 (Homo sapiens, UniProt Q8IXJ6); experiment: Inhibition of recombinant human N-terminal His6-tagged/SUMO-fused SIRT2 (38 to 356 residues) expressed in Escherichia coli BL21 assessed as reduction in deacetylase activity using acetylated H3K9 as substrate preincubated for 15 mins followed by substrate addition and measured after 6 mins by UV-HPLC analysis
T1 sequence (Q8IXJ6 whole entry): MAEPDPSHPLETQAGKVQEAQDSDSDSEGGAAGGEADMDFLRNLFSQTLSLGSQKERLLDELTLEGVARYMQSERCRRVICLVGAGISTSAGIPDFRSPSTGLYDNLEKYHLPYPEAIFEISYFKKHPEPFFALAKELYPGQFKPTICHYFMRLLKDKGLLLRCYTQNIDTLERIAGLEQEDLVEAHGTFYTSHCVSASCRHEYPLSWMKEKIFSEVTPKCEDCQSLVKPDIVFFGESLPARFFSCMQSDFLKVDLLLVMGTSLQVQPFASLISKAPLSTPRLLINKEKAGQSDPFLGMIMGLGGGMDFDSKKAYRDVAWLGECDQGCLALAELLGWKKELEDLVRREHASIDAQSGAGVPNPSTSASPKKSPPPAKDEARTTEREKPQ

[3] = target: T2, NAD-dependent protein deacetylase sirtuin-1 (Homo sapiens, UniProt Q96EB6); experiment: Inhibition of human SIRT1 deacetylase activity using acetylated H3K9 as substrate preincubated for 15 mins followed by substrate addition and measured after 3 mins by UV-HPLC analysis
T2 sequence (Q96EB6 whole entry): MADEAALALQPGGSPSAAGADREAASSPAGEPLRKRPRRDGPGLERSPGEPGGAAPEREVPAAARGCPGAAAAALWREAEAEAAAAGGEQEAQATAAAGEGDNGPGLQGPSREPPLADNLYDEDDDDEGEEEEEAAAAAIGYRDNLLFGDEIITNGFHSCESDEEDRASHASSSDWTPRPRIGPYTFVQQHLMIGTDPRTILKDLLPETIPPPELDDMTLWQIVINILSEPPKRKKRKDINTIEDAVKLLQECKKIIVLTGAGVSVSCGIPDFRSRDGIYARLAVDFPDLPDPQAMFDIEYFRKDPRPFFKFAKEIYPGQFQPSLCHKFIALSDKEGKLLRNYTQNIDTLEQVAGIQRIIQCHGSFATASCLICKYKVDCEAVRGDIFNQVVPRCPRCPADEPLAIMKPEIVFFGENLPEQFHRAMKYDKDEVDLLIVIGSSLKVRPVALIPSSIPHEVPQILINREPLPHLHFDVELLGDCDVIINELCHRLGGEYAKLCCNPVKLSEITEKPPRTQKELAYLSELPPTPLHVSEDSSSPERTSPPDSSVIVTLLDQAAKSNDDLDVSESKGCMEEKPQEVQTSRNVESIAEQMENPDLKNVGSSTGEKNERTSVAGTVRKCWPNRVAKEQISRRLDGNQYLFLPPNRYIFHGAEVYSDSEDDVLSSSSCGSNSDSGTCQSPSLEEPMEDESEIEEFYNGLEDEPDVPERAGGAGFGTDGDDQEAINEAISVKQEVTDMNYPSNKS

MDA-MB-468 = experiment: Growth inhibition of human MDA-MB-468 cells after 72 hrs by CellTiter-Blue assay; format: functional; conditions: MDA-MB-468, 72 h
MDA-MB-231 = experiment: Growth inhibition of human MDA-MB-231 cells after 72 hrs by CellTiter-Blue assay; format: functional; conditions: MDA-MB-231, 72 h
BXPC-3 = experiment: Growth inhibition of human BxPC3 cells after 72 hrs by CellTiter-Blue assay; format: functional; conditions: BXPC-3, 72 h
NCI-H23 = experiment: Growth inhibition of human NCI-H23 cells after 72 hrs by CellTiter-Blue assay; format: functional; conditions: NCI-H23, 72 h
A549 = experiment: Growth inhibition of human A549 cells after 72 hrs by CellTiter-Blue assay; format: functional; conditions: A549, 72 h
[4] = Cytotoxicity against human HME1 cells after 72 hrs by CellTiter-Blue assay; format: cell-based
How it was run: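 Cells were seeded per well (HCT116 1000; MDA-MB-231, MDA-MB-468, NCI-H23, A549, SW948 2000; MCF7, BxPC-3, HME1 3000) and left 20 h at 37 °C. Inhibitor was added at 1–100 μM final for 72 h at 37 °C. CellTiter-Blue was then added for 4 h, and fluorescence was read at ex 560/em 590 nm.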

HCT-116 [5] = experiment: Inhibition of anchorage-independent cell growth in human HCT116 cells assessed as reduction in colony formation incubated for 5 days followed by compound re-addition and measured after 9 to 11 days by nitro blue tetrazolium chloride-based soft agar colony formation assay; format: functional
How it was run: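 HCT116 cells were mixed at 500 cells/mL into 0.3% agar growth layer over a 0.6% agar base layer (McCoy's medium, 10% calf serum). Both layers held inhibitor at 2.5–50 μM final. Wells were run in triplicate at 37 °C. Inhibitor-containing growth layer was added again at day 5. At 9–11 days, nitro blue tetrazolium was added overnight and colonies were imaged and counted.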

[6] = target: T3, NAD-dependent protein deacetylase sirtuin-1 (Homo sapiens) (UniProt Q96EB6); experiment: Inhibition of SIRT1 in Trichostatin A treated human HCT116 cells assessed as increase in acetylated p53 K382 level at 10 to 50 uM after 6 hrs by Western blot analysis
T3 sequence (whole entry): T2 sequence (Q96EB6 whole entry)
How it was run: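 HCT116 cells were seeded at 400 000 per well, grown 24 h, then cotreated with 400 nM TSA and inhibitor (25 μM, or 10–50 μM) for 6 h at 37 °C. Cells were lysed in 4% SDS buffer, pH 7.4. 50 μg of lysate was resolved by 12% SDS-PAGE and blotted for acetyl-p53 K382 antibody, with β-actin as loading control. Detection was by ECL.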

HCT-116 [7] = experiment: Antitumor activity against human HCT116 cells harboring KRAS G13D mutant xenografted in NSG mouse assessed as tumor growth inhibition by measuring reduction in tumor weight at 100 mg/kg, ip administered daily for 12 days and measured post-last dose relative to control; format: functional; conditions: HCT-116, ip, 288 h, read-out: TGI
How it was run: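 NSG mice, female and male, about 4–8 weeks old, were implanted with 1 × 10⁶ HCT116 cells on both sides of the abdomen. Tumours grew 3–5 days until visible. Compound was given ip daily for 12 days in vehicle containing 10% DMSO and 10% Kolliphor EL (dosing solution 10 mg/mL); control mice received vehicle. Tumour volume was measured daily; tumours were excised and weighed on the last day. Unpaired two-tailed t-test.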

[8] = Toxicity in NSG mouse xenografted with human HCT116 cells harboring KRAS G13D mutant assessed as body weight loss at 100 mg/kg, ip administered daily for 12 days measured during compound dosing; format: organism-based; conditions: in vivo, 288 h
[9] = Toxicity in NSG mouse xenografted with human HCT116 cells harboring KRAS G13D mutant assessed as body weight loss at 100 mg/kg, ip administered daily for 12 days measured during compound dosing; conditions: in vivo, 288 h

Row | GI50 (SW948) [µM] | GI50 (HCT-116 [1]) [µM] | IC50 [2] [µM] | IC50 [3] [µM] | GI50 (MDA-MB-468) [µM] | GI50 (MDA-MB-231) [µM] | GI50 (BXPC-3) [µM] | GI50 (NCI-H23) [µM] | GI50 (A549) [µM] | GI50 (HCT-116 [5]) [µM] | inhibition [6] | SMILES | Activity [4] | inhibition in vivo at 100 mg/kg (HCT-116 [7]) [%] | Activity [8] | Activity [9]
1 | 12.8 | 54.4 | 0.15 | > 200 | 13.4 | 14.8 | 24.3 | 15.6 | 9 | 7 | inactive | CCCCCCCCCCNC(=S)NCCCC[C@H](NC(=O)OCc1ccccc1)C(=O)Nc1ccccc1 | Non-Toxic | 49 | Non-Toxic | Non-Toxic
2 | 30 | 58.9 | 0.061 | 11 | 26.1 | 27.2 | 72.4 | 35.8 | 20.8 | 7.4 | inactive | CCCCCCCCNC(=S)NCCCC[C@H](NC(=O)OCc1ccccc1)C(=O)Nc1ccccc1 | Non-Toxic | 78 | Non-Toxic | Non-Toxic
